Sampled rows, rich in hits. Any-hit rate of the full collection: about 2.1%.
PDI turbidity – inhibitors of human protein disulfide isomerase; P07237; PDI insulin aggregation turbidity, A650, 90 min; inhibition, % at 10 µM; 350,000 compounds, 0.052% hits; AID 588391;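 active = mean inhibition across replicates of 30% or more, whatever share of single replicates reach that level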
Target sequence (P07237 whole entry, looked up): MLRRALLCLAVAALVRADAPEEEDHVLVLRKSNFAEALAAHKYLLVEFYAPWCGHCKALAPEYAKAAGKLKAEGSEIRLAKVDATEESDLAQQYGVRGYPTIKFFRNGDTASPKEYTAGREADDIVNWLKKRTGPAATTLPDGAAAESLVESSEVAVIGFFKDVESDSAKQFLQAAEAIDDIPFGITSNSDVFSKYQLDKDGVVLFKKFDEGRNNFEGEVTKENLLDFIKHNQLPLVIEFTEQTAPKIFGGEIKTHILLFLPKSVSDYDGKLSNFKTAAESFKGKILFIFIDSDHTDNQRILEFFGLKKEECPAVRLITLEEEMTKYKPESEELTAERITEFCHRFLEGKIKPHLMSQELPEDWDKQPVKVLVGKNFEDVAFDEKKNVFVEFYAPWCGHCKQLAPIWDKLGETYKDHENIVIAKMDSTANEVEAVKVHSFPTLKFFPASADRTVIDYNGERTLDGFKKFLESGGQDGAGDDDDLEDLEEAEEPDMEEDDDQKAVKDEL
ERp5 block – blocks human ERp5 reductase activity on insulin; Q15084; inhibition, % at 9.99 µM; ERp5 insulin aggregation, absorbance 650 nm, 90 min; 350,000 compounds, 0.05% hits;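 active = mean replicate inhibition above about 25%, with every replicate also reaching it, limit read from the data, passing the limit was not always enough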
AF4-AF9 inh – inhibitors of human MLL-AF4/AF9 interaction; AlphaScreen, biotin-AF4 peptide binding to FLAG-AF9; inhibition, % at 10 µM; 350,000 compounds, 0.47% hits;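 active = every replicate reaching a set inhibition limit, whatever the replicate mean, cut at about 25% in these data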
FN deposition inh – fibronectin deposition inhibition. 350,000 compounds, 0.086% hits. inhibition, % at 12.6 µM. AH1F fibroblasts, Alexa488-fibronectin deposition fluorescence, overnight;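 active = mean inhibition across replicates of 30% or more, regardless of how many single replicates reach that level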
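Assay system: AH1F fibroblasts / Quantity: 10000 cells per well / Medium: DMEM plus 2% serum, read in PBS / Reagent: labelled fibronectin 24 nM / Dosing: single dose, pinned / Times: 1 h cell attachment, overnight exposure to compound and label / Signal: fluorescence, ex 485 nm, em 525 nm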
ARNT-TACC3 inh – ARNT/TACC3 interaction disruption | Q9Y6A5 | AlphaScreen His-ARNT PAS-B/GST-TACC3 binding, luminescence; TACC3 fragment carries E629A point mutation | inhibition, % at 9.99 µM | 390,000 compounds, 0.66% hits | AID 623870;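 active = mean inhibition of replicates at least 50% and at least half of replicates each reaching 50%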
FGF22 binding – binders of recombinant human FGF22 by thermal shift. Q9HCT0. SYPRO orange fluorescence; percent of sucrose octasulfate shift, DMSO zero. activity (Tm shift, normalised), % at 9.99 µM. 340,000 compounds, 1.5% hits. AID 651658;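 active = mean Tm shift, scaled 0 neutral to 100 positive control, at about 1.3% or above, every replicate too, limit read from the data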
Target sequence (Q9HCT0 whole entry, looked up): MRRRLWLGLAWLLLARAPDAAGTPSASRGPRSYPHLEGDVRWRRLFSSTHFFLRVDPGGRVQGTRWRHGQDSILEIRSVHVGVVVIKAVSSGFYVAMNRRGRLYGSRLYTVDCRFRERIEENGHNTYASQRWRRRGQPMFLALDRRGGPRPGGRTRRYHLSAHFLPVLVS
Each line names hits and unclear results; the compound was inactive in the other large screens; ! = not active in a repeat.

CC(C)C#Cc1cnc2c(c1)C(=O)N([C@H](C)CO)C[C@H](C)[C@@H](CN(C)C(=O)C1CCC1)O2	none (no result: PDI turbidity)
Cc1ccc2[nH]c(C(=O)NN=C3CCCCC3)c(-c3ccccc3)c2c1	FGF22 binding 43
O=C1CC(c2ccccc2F)c2c(c3ccccc3[nH]c2=O)O1 (centres undefined)	none
Cc1cc2c(cc1S(=O)(=O)N1CCN(c3ccccc3F)CC1)OCC(=O)N2	ARNT-TACC3 inh 15 (no result: FN deposition inh)
COc1ccc(CN(C)C[C@H]2OCCCC[C@H](C)Oc3ccc(NS(=O)(=O)c4ccccc4)cc3C(=O)N([C@@H](C)CO)C[C@H]2C)cc1	none (no result: PDI turbidity)
Cc1cc(N(C)N)nc(NC(=O)NS(=O)(=O)c2ccccc2Cl)n1	ARNT-TACC3 inh 59
NC(=O)c1ccsc1NC(=O)c1ccc(N2CCCC2=O)cc1	FGF22 binding 43 (no result: FN deposition inh)
CC(=O)N1C[C@H]2[C@@H](c3ccccc31)[C@@H](CO)N2C(=O)CC1CC1	none (no result: PDI turbidity, FN deposition inh)
CC1(C)CC(=O)C=C(c2ccc(-c3ccc4[nH]ccc4c3)cc2)C1=O	none (no result: FN deposition inh, ARNT-TACC3 inh)
CCCCNC(=O)O[C@@H]1C[C@@H]2CCN3C(=O)CCC[C@H]([C@H]1CC)[C@H]23	AF4-AF9 inh 94
CCOc1ccc(/C=C/C(=O)CCC(=O)O)cc1	FGF22 binding 43 (no result: ARNT-TACC3 inh)
COc1cccc(CNC(=O)C[C@H]2C=C[C@@H](NC(C)=O)[C@@H](CO)O2)c1	none (no result: PDI turbidity)
O=c1c2cc(F)ccc2sn1-c1ccccc1Cl	FN deposition inh 41 (no result: ARNT-TACC3 inh)
COc1cccc(-c2ccc3c(c2)O[C@H](CN(C)C)[C@@H](C)CN([C@H](C)CO)S3(=O)=O)c1	none (no result: PDI turbidity, FN deposition inh)
CO/N=C\CC(=O)Nc1ccc(F)cc1	none (no result: ERp5 block, AF4-AF9 inh, FGF22 binding)
C#CCOCCOCCOCCNc1nc(N2CCOCC2)nc(N2CCN(C(=O)[C@H](CCCCN)n3cc(CN)nn3)CC2)n1	AF4-AF9 inh 32
Clc1cccc(CN2CCC3CC2c2cc(N4CCCCC4)ccc23)c1 (centres undefined)	AF4-AF9 inh 25.9
Cc1ccccc1S(=O)(=O)NNC(=O)C(=O)NNc1ccccn1	ARNT-TACC3 inh 70.2 (no result: ERp5 block, AF4-AF9 inh, FN deposition inh, FGF22 binding)
Cc1ccc(S(=O)(=O)Nc2ccc3c(c2)C(=O)N([C@@H](C)CO)C[C@H](C)[C@H](CN(C)C(=O)Nc2cccc4ccccc24)OCCCC[C@H](C)O3)cc1	none (no result: PDI turbidity)
C[C@@H]1CN([C@H](C)CO)C(=O)Cc2cc(N(C)C)ccc2O[C@@H]1CN(C)C(=O)Nc1cccc2ccccc12	none (no result: PDI turbidity, FN deposition inh)
N#C[C@H]1[C@H](c2ccc(C#Cc3ccccc3F)cc2)[C@@H](CO)N1C(=O)C1CCCCC1	ARNT-TACC3 inh 47 (no result: PDI turbidity)
CCOC(=O)C1(CCOc2ccccc2)CCN(Cc2cccc3nonc23)CC1	AF4-AF9 inh 25.8
CC(C)(C)c1nnc2sc(SCC(=O)N3CCc4ccccc43)nn2c1=O	FGF22 binding 43
C[C@@H]1CN([C@H](C)CO)C(=O)c2cc(-c3ccc(C(=O)N(C)C)cc3)cnc2O[C@@H]1CN(C)C(=O)c1ccncc1	none (no result: PDI turbidity)
O=C(NCC[C@@H]1CC[C@H](NS(=O)(=O)c2cccc(F)c2)[C@H](CO)O1)C1CC1	none (no result: PDI turbidity)
CCCn1c(SCC(=O)N2CCCCC2)nnc1-c1ccccn1	FGF22 binding 44 (no result: PDI turbidity, ARNT-TACC3 inh)
Cc1ccc(NS(=O)(=O)c2c(F)cc(F)c(Cl)c2F)cc1S(=O)(=O)N1CCOCC1	FGF22 binding 44
O=c1cnnc(N/N=C/c2c[nH]c3ccccc23)[nH]1	ERp5 block inconclusive, FGF22 binding 43
COc1ccc(NC(=O)CSc2nnc(NC(=O)C3CC3)s2)cc1OC	ERp5 block 26.1
COc1ccc2c(c1)CCc1c(C(=O)NC3CCCCC3)noc1-2	ARNT-TACC3 inh 46 (no result: ERp5 block, AF4-AF9 inh, FGF22 binding)
Cc1noc(C)c1NC(=O)N(C)C[C@@H]1Oc2ccc(NC(=O)Nc3ccccc3)cc2CC(=O)N([C@H](C)CO)C[C@@H]1C	none (no result: PDI turbidity)
Cc1cc(C(=O)Nc2cccc3c2O[C@@H](CN(C)S(=O)(=O)c2ccc(Cl)cc2)[C@@H](C)CN([C@@H](C)CO)C3=O)n(C)n1	ERp5 block 26.0 (no result: PDI turbidity, FN deposition inh)
Cc1ccc(NC(=O)COC(=O)/C=C/c2ccc(Br)o2)cc1S(=O)(=O)N(C)C	FGF22 binding 43
CN(C)CCN(Cc1ccco1)c1ccccn1	FGF22 binding 43
N/C(=N\OC(=O)/C=C/c1ccccc1Cl)c1cccnc1	none (no result: ARNT-TACC3 inh)
CCOC(=O)c1c(N)sc(C(=O)N2CCCC2)c1C	none (no result: ERp5 block, AF4-AF9 inh, FN deposition inh, ARNT-TACC3 inh, FGF22 binding)
O=C(Nc1ccccc1N1CCCC1)c1ccc([N+](=O)[O-])o1	none
CC(C)C[C@H](NC(=O)c1ccc(OC2CCN(C(=O)C3CC3)CC2)cc1)C(N)=O	none (no result: FGF22 binding)
CCCCN(C)Cc1c(C)[nH]c2ccccc2c1=O	FGF22 binding 43.3
COc1ccc(NCc2ccc(OC)c(Cn3ccnc3)c2)c(OC)c1	AF4-AF9 inh 33.6
COc1ccc(/C=C/C(=O)Nc2cccc(S(=O)(=O)N3CCOCC3)c2)cc1OC	none
CO[C@H]1CN(C)C(=O)c2ccc(NC(=O)Nc3ccc(Cl)c(Cl)c3)cc2OC[C@H](C)NC[C@@H]1C	FN deposition inh 31! (no result: PDI turbidity)
COCc1ccc(CN2CCc3c([nH]c4ccccc34)C2CC(C)C)o1 (centres undefined)	FGF22 binding 43
C(=N\N=C\c1ccccn1)/c1ccccn1	none
C[C@H](CO)N1C[C@H](C)[C@H](CN(C)C(=O)Nc2ccc(F)cc2)Oc2c(NC(=O)c3nc4ccccc4s3)cccc2C1=O	none (no result: PDI turbidity)
C[C@H](C(=O)N(C)C[C@@H]1OCc2ccccc2-c2c(n(C)c3ccccc23)C(=O)N([C@H](C)CO)C[C@@H]1C)c1ccccc1	none (no result: PDI turbidity, ERp5 block, AF4-AF9 inh, ARNT-TACC3 inh, FGF22 binding)
COc1cc(OC)c(C#N)c(S(=O)(=O)Cc2ccccc2)c1	none (no result: ERp5 block, AF4-AF9 inh, FN deposition inh, FGF22 binding)
CC(=O)N/N=C/c1cc(C(C)C)cc(/C=N/NC(C)=O)c1O	ARNT-TACC3 inh 72.3
Cc1ccc(S(=O)(=O)n2cnc3cc([N+](=O)[O-])ccc32)c(C)c1C	none (no result: ERp5 block, AF4-AF9 inh, FN deposition inh, FGF22 binding)
COc1ccc(-n2nc(C(=O)NCC(=O)NCC3COc4ccccc4O3)c3ccccc3c2=O)cc1 (centres undefined)	FGF22 binding 43
CCC(=O)N1[C@H](CN(C)C(C)=O)[C@@H](c2ccc(-c3ccccc3)cc2)[C@@H]1CO	none (no result: PDI turbidity)
C[C@@H]1CN([C@@H](C)CO)S(=O)(=O)c2ccc(C#CC3CC3)cc2O[C@H]1CN(C)C(=O)CC1CC1	none (no result: PDI turbidity)
COc1cc(/C=N/Nc2ncc(C(F)(F)F)cc2Cl)cc(OC)c1OC	FGF22 binding 43.4 (no result: ARNT-TACC3 inh)
COC(=O)c1ccc(C2/C(=C(\O)c3cccc(OC)c3)C(=O)C(=O)N2CCCN(C)C)cc1 (centres undefined)	ARNT-TACC3 inh 59
CN1CCN(c2ccc(CNC(=O)C3Cc4c(-c5ccc(Cl)cc5)ccnc4O3)cc2)CC1 (centres undefined)	FGF22 binding 43 (no result: ARNT-TACC3 inh)
COCc1cc(C)nc(OCC(=O)N/N=C/c2ccc(C)cc2)c1C#N	none (no result: ERp5 block)
C#CCOCCOCCOCCNc1nc(N2CCN(C(=O)[C@H](CCC(=O)O)n3cc(C(N)CC(C)C)nn3)CC2)nc(N2CCN(C(=O)[C@H](Cc3cc4ccccc4[nH]3)n3cc(C(N)CC(C)C)nn3)CC2)n1 (some centres undefined)	PDI turbidity 36 (no result: ERp5 block, AF4-AF9 inh, FN deposition inh, FGF22 binding)
Cc1cc(C)cc(S(=O)(=O)c2cnc3ccccc3n2)c1	FGF22 binding 43
OC[C@H]1[C@@H](c2ccc(C#Cc3cccnc3)cc2)[C@H]2CN(Cc3ccccc3F)CCCCN21	none (no result: PDI turbidity, FN deposition inh)
CC(C)CCN1CCN(Cc2nc3ccccc3s2)CC1CCO (centres undefined)	none

High-throughput results: PubChem BioAssay, Broad Institute
